From ChEMBL document CHEMBL3758144, “Dihydroisocoumarin Derivatives from Marine-Derived Fungal Isolates and Their Anti-inflammatory Effects in Lipopolysaccharide-Induced BV2 Microglia” (J Nat Prod, 2015)
Activity calls are given as the source filed them. The rule behind the calls is not given here.

What was measured:
[1] = (§1) Antiinflammatory activity in LPS-induced […] BV2 cells assessed as reduction in NO production pretreated for 30 mins followed by LPS stimulation measured for 24 hrs by Greiss assay; type: functional, cell-based; conditions: BV-2
Outline: (§2)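 BV2 microglia in DMEM with 10% heat-inactivated FBS, penicillin/streptomycin and 2 mM L-glutamine at 37 °C, 5% CO2. Pretreated 30 min with test agent (10−80 μM range), then LPS 1 μg/mL for 24 h. Nitrite in supernatant measured by Griess reagent, absorbance at 525 nm. IC50 from mean of three experiments ± SD.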

BV-2 [2] = assay: as §1; type: functional, cell-based; conditions: Mus musculus; outline: as §2
[3] = (§3) Antiinflammatory activity in LPS-induced […] BV2 cells assessed as reduction in PGE2 production pretreated for 30 mins followed by LPS stimulation measured for 24 hrs by ELISA; type: functional, cell-based; conditions: BV-2
Outline: (§4)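 BV2 microglia cultured in 24-well plates and preincubated 30 min with test agent (10−80 μM range), then stimulated 24 h with LPS 1 μg/mL. Supernatant PGE2 quantified by ELISA kit. IC50 from mean of three experiments ± SD.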

BV-2 [4] = assay: as §3; type: functional, cell-based; conditions: Mus musculus; outline: as §4
BV-2 [5] = assay: Inhibition of LPS-induced iNOS expression in […] BV2 cells pretreated for 30 mins followed by LPS stimulation measured for 24 hrs by Western blot analysis; type: functional, cell-based; conditions: Mus musculus
Outline: (§5)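 BV2 microglia pretreated 30 min with test agent at 20−80 μM, then LPS 1 μg/mL for 24 h. Lysates in 20 mM Tris-HCl pH 7.4 with protease inhibitors, protein by Lowry. SDS-PAGE, nitrocellulose transfer, milk block, ECL detection. Band densitometry normalized to β-actin.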

[6] = Cytotoxicity against […] BV2 cells at 10 to 80 uM by MTT assay; type: cell-based; conditions: bv-2, 80 µM
Outline: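 MTT added to BV2 cell suspension (1 × 10^5 cells/mL), incubated 30 min. Formazan dissolved in acidic 2-propanol and read at 540 nm. Compounds tested at 10−80 μM.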

BV-2 [7] = assay: Inhibition of LPS-induced COX2 expression in […] BV2 cells pretreated for 30 mins followed by LPS stimulation measured for 24 hrs by Western blot analysis; type: functional, cell-based; conditions: Mus musculus; outline: as §5
[8] = target: T1, NF-kappa-B inhibitor alpha (Homo sapiens) (UniProt P25963); assay: Inhibition of IkappaB-alpha phosphorylation in LPS-induced […] BV2 cells pretreated for 30 mins followed by LPS stimulation for 30 mins by Western blot analysis; type: cell-based; conditions: BV-2
T1 sequence (whole entry): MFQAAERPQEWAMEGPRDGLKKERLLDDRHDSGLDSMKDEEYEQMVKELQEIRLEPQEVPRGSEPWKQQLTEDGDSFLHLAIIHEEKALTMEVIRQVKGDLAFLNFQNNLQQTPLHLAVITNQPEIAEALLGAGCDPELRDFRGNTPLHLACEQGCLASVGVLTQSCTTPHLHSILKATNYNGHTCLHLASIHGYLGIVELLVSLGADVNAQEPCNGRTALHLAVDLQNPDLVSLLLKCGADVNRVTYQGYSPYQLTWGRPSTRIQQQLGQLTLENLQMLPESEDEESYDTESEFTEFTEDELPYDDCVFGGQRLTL
Outline: (§6)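 BV2 microglia pretreated 30 min with test agent (20, 40, 80 μM), then LPS for 30 min. Cytosolic and nuclear fractions prepared with NE-PER reagents. Western blot for IκB-α, phospho-IκB-α, p65 and p50. Densitometry normalized to β-actin (cytosol) or PCNA (nucleus). Mean of three experiments ± SD.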

[9] = Effect on JNK expression in […] BV2 cells at 20 to 80 uM pretreated for 30 mins followed by LPS stimulation for 30 mins by Western blot analysis; type: ADME, cell-based; conditions: bv-2, 0.5 h
Outline: (§7)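 BV2 microglia pretreated 30 min with test agent (20−80 μM), then LPS 1 μg/mL for 30 min. Total and phosphorylated ERK, JNK and p38 detected by Western blot (SDS-PAGE, nitrocellulose, ECL).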

[10] = target: T1, NF-kappa-B inhibitor alpha (Homo sapiens); assay: Inhibition of IkappaB-alpha degradation in LPS-induced […] BV2 cells pretreated for 30 mins followed by LPS stimulation for 30 mins by Western blot analysis; type: cell-based; conditions: BV-2; outline: as §6
[11] = Effect on p38 expression in […] BV2 cells at 20 to 80 uM pretreated for 30 mins followed by LPS stimulation for 30 mins by Western blot analysis; type: ADME, cell-based; conditions: bv-2, 0.5 h; outline: as §7
p38 MAPK (Mus musculus) = assay: Inhibition of p38 phosphorylation in mouse BV2 cells pretreated for 30 mins followed by LPS stimulation for 30 mins by Western blot analysis; conditions: BV-2
BV-2 [12] = assay: Inhibition of ERK phosphorylation in […] BV2 cells at 20 to 80 uM pretreated for 30 mins followed by LPS stimulation for 30 mins by Western blot analysis; type: cell-based; outline: as §7
JNK (Mus musculus) = assay: Inhibition of JNK phosphorylation in mouse BV2 cells at 20 to 80 uM pretreated for 30 mins followed by LPS stimulation for 30 mins by Western blot analysis; conditions: BV-2
[13] = Effect on ERK expression in […] BV2 cells at 20 to 80 uM pretreated for 30 mins followed by LPS stimulation for 30 mins by Western blot analysis; type: ADME, cell-based; conditions: bv-2, 0.5 h; outline: as §7
[14] = target: T2, Nuclear factor NF-kappa-B p105 subunit (Homo sapiens) (UniProt P19838); assay: Inhibition of LPS-induced p50 translocation from cytosol to nucleus in […] BV2 cells pretreated for 30 mins followed by LPS stimulation for 30 mins by Western blot analysis; type: cell-based; conditions: BV-2; outline: as §6
T2 sequence (whole entry): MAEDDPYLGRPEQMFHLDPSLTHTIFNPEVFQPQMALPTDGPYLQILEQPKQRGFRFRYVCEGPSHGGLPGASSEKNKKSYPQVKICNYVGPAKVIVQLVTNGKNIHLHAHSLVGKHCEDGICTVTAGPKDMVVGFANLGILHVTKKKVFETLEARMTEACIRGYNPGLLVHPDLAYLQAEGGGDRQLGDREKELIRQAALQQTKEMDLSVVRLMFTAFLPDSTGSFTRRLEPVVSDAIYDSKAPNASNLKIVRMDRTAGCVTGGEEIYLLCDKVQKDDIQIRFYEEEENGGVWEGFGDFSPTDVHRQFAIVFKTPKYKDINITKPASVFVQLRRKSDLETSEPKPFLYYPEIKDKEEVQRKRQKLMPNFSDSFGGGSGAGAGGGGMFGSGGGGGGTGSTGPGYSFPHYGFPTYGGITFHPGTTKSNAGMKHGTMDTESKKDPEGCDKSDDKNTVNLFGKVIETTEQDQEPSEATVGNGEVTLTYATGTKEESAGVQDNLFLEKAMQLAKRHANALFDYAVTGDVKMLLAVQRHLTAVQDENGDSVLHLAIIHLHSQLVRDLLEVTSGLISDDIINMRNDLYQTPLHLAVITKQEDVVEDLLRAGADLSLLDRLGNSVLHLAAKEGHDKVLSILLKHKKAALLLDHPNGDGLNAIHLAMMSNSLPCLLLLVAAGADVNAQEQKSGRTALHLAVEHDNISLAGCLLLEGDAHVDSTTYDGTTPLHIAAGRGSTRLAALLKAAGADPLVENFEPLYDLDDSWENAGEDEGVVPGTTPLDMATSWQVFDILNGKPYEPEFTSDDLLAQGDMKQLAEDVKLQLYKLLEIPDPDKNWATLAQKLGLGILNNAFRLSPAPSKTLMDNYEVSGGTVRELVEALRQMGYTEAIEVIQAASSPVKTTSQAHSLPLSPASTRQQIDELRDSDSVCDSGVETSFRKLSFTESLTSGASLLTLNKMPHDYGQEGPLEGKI

[15] = target: Transcription factor p65 (Homo sapiens) (UniProt Q04206); assay: Inhibition of LPS-induced p65 translocation from cytosol to nucleus in […] BV2 cells pretreated for 30 mins followed by LPS stimulation for 30 mins by Western blot analysis; type: cell-based; conditions: BV-2; outline: as §6
Chain of Transcription factor p65 (Homo sapiens) (Q04206 whole entry): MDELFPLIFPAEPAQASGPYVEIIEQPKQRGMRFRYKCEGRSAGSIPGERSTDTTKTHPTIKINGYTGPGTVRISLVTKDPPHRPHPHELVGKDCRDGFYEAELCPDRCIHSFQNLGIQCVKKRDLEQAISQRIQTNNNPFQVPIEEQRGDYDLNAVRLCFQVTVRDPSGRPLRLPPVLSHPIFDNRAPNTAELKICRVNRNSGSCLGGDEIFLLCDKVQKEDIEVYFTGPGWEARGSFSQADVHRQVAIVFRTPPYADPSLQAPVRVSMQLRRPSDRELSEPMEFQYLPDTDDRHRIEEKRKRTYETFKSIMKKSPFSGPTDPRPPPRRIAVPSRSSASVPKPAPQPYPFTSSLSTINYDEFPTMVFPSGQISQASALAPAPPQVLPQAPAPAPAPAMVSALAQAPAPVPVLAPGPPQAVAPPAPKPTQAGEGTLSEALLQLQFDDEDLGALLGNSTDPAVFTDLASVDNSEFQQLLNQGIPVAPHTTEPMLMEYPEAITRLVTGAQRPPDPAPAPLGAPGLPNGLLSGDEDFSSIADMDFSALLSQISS

For `C[C@H]1C[C@@H](O)C[C@H](C[C@H]2Cc3cc(O)cc(O)c3C(=O)O2)O1`, the IC50 [1] was 65 µM, the Activity (BV-2 [2]) was “Dose-dependent effect” and the IC50 [3] was 61 µM. The Activity (BV-2 [4]) was “Dose-dependent effect”, the inhibition (BV-2 [5]) was “Dose-dependent effect” and the Activity [6] was “Non-toxic”. For the same compound, the inhibition (BV-2 [7]) was “Dose-dependent effect”.
With `C[C@H]1CCC[C@H](C[C@H]2Cc3cc(O)cc(O)c3C(=O)O2)O1` [CLADOSPORIN] the IC50 [1] was 24 µM, the Activity (BV-2 [2]) was “Dose-dependent effect” and the IC50 [3] was 27 µM. The Activity (BV-2 [4]) was “Dose-dependent effect”, the inhibition (BV-2 [5]) was “Dose-dependent effect” and the Activity [6] was “Non-toxic”. For the same compound, the inhibition (BV-2 [7]) was “Dose-dependent effect”.
For `COc1cc(O)c2c(c1)C[C@H](C[C@H]1CCC[C@H](C)O1)OC2=O`, the IC50 [1] was 21 µM, the Activity (BV-2 [2]) was “Dose-dependent effect” and the IC50 [3] was 21 µM. The Activity (BV-2 [4]) was “Dose-dependent effect”, the inhibition (BV-2 [5]) was “Dose-dependent effect” and the Activity [6] was “Non-toxic”. For the same compound, the inhibition (BV-2 [7]) was “Dose-dependent effect”.
In the case of `C[C@@H]1O[C@@H](C[C@H]2Cc3cc(O)cc(O)c3C(=O)O2)CC[C@@H]1O`, the IC50 [1] is reported as 20 µM, the Activity (BV-2 [2]) is reported as “Dose-dependent effect” and the IC50 [3] is reported as 23 µM. The Activity (BV-2 [4]) was “Dose-dependent effect”, the inhibition (BV-2 [5]) was “Dose-dependent effect” and the Activity [6] was “Non-toxic”. For the same compound, the inhibition (BV-2 [7]) was “Dose-dependent effect”.
For `C[C@H]1CCC[C@H](C[C@H]2Cc3cc(O)cc(O[C@H]4O[C@H](CO)[C@@H](O)[C@H]4O)c3C(=O)O2)O1`, the IC50 [1] was 33 µM, the Activity (BV-2 [2]) was “Dose-dependent effect” and the inhibition [8] was “Dose-dependent effect”. For the same compound, the Activity [9] was “Non-toxic”, the inhibition [10] was “Dose-dependent effect” and the Activity [11] was “Non-toxic”. The Activity (p38 MAPK (Mus musculus)) was “Dose-dependent effect”, the inhibition (BV-2 [12]) was “inactive” and the IC50 [3] was 34 µM. The Activity (BV-2 [4]) was “Dose-dependent effect”, the inhibition (JNK (Mus musculus)) was “inactive” and the inhibition (BV-2 [5]) was “Dose-dependent effect”. For the same compound, the Activity [13] was “Non-toxic”, the Activity [6] was “Non-toxic” and the inhibition (BV-2 [7]) was “Dose-dependent effect”. For the same compound, the inhibition [14] was “Dose-dependent effect” and the inhibition [15] was “Dose-dependent effect”.
In the case of `COc1cc(O)cc2c1C(=O)O[C@@H](C[C@H]1CCC[C@H](C)O1)C2`, the IC50 [1] is reported as 28 µM, the Activity (BV-2 [2]) is reported as “Dose-dependent effect” and the IC50 [3] is reported as 30 µM. For the same compound, the Activity (BV-2 [4]) was “Dose-dependent effect”, the inhibition (BV-2 [5]) was “Dose-dependent effect” and the Activity [6] was “Non-toxic”. For the same compound, the inhibition (BV-2 [7]) was “Dose-dependent effect”.
